Reference: PMC10764114 (ACS Omega, 2023)

Key:
[1] = test system: U87-malignant glioma (ATCC-HTB-14); test: MTT assay, cytotoxicity against U87-malignant glioma cells; format: cell-based, human; details: Homo sapiens, Glioma cell; for viability at 10 µM / viability at 40 µM / viability at 80 µM / viability at 100 µM / viability at 150 µM: read-out: % cell viability U87; for IC50: read-out: IC50 (μM ± SEM U87)
Procedure, shortened: (§1)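 Cells grown in DMEM (4.5 g/L glucose, 10% FBS, 1% penicillin/streptomycin) at 37 °C, 5% CO₂. Seeded at 1 × 10³ cells/well and left 24 h to adhere. Test compound added at 10, 40, 80, 100 or 150 μM for 48 h (text also states MTT added 24 h post-dosing). MTT in PBS added for 3 h, formazan dissolved in DMSO for 30 min, OD read at 550 nm, % viability calculated from absorbance.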

[2] = MTT assay, cytotoxicity against normal HEK293 cells; format: cell-based, human; details: human, HEK293 cells
Procedure, shortened: as §1

| SMILES | viability at 10 µM [1] | viability at 40 µM [1] | viability at 80 µM [1] | viability at 100 µM [1] | viability at 150 µM [1] | IC50 [1] | viability at 48 h, 10 μM [2] | viability at 48 h, 40 μM [2] | viability at 48 h, 80 μM [2] | viability at 48 h, 100 μM [2] | viability at 48 h, 150 μM [2] |
| --- | --- | --- | --- | --- | --- | --- | --- | --- | --- | --- | --- |
| CC(C)Cc1ccc(C(C)C(=O)NN=Cc2ccc(OCC(=O)NN=Cc3ccccc3O)cc2)cc1 (stereo not drawn) [5r, N′-(4-(2-(2-(2-Hydroxybenzylidene)hydrazinyl)-2-oxoethoxy)benzylidene)-2-(4-isobutylphenyl)propanehydrazide] | 109% | 81.4% | 72.8% | 45.5% | 40.6% | 43.66 ± 0.04 µM | 39% | 33.6% | 32% | 26.1% | 25.1% |
| COc1cccc(C=NNC(=O)COc2ccc(C=NNC(=O)C(C)c3ccc(CC(C)C)cc3)cc2)c1 (stereo not drawn) [5p, 2-(4-Isobutylphenyl)-N′-(4-(2-(2-(3-methoxybenzylidene)hydrazinyl)-2-oxoethoxy)benzylidene)propanehydrazide] | 151% | 122% | 93.7% | 93.7% | 93.5% | 90.68 ± 0.13 µM | 49.9% | 49.4% | 49.2% | 48.1% | 39.3% |
| CCN(CC)c1ccc(C=NNC(=O)COc2ccc(C=NNC(=O)C(C)c3ccc(CC(C)C)cc3)cc2)cc1 (stereo not drawn) [5o, N′-(4-(2-(2-(4-(Diethylamino)benzylidene)hydrazinyl)-2-oxoethoxy)benzylidene)-2-(4-isobutylphenyl)propanehydrazide] | 146% | 122% | 121% | 119% | 107% | 119.7 ± 0.25 µM | 49% | 42.9% | 37.7% | 35.8% | 35.2% |
| CC(C)Cc1ccc(C(C)C(=O)NN=Cc2ccc(OCC(=O)NN=Cc3ccc(F)cc3)cc2)cc1 (stereo not drawn) [5q, N′-(4-(2-(2-(4-Fluorobenzylidene)hydrazinyl)-2-oxoethoxy)benzylidene)-2-(4-isobutylphenyl)propanehydrazide] | 183% | 84% | 81.7% | 48.5% | 40.5% | 46 ± 0.08 µM | 27.5% | 25.4% | 19.9% | 19.7% | 17.8% |
| COc1ccc(C=NNC(=O)COc2ccc(C=NNC(=O)C(C)c3ccc(CC(C)C)cc3)cc2)cc1OC (stereo not drawn) [5l, N′-(4-(2-(2-(3,4-Dimethoxybenzylidene)hydrazinyl)-2-oxoethoxy)benzylidene)-2-(4-isobutylphenyl)propanehydrazide] | 97% | 88.4% | 84.9% | 84.2% | 79.7% | 72.83 ± 0.06 µM | 30.5% | 28.1% | 25.9% | 24.9% | 24.2% |
| CC(C)Cc1ccc(C(C)C(=O)NN=Cc2ccc(OCC(=O)NN)cc2)cc1 (stereo not drawn) [compound 4, N′-(4-(2-Hydrazinyl-2-oxoethoxy)benzylidene)-2-(4-isobutylphenyl)propanehydrazide] | 72.5% | 47.9% | 41.6% | 41.3% | 33.7% | 59.9 ± 0.08 µM | 29.1% | 28.6% | 28.2% | 26.3% | 9.96% |
| CC(C)Cc1ccc(C(C)C(=O)NN=Cc2ccc(OCC(=O)NN=Cc3cc(Br)c(O)c(Br)c3)cc2)cc1 (stereo not drawn) [5i, N′-(4-(2-(2-(3,5-Dibromo-4-hydroxybenzylidene)hydrazinyl)-2-oxoethoxy)benzylidene)-2-(4-isobutylphenyl)propanehydrazide] | 40.3% | 36.9% | 31.4% | 29.9% | 24.4% | 38.32 ± 0.1 µM | 67.6% | 57.4% | 55.7% | 49.9% | 43.8% |
| COc1ccc(C=NNC(=O)COc2ccc(C=NNC(=O)C(C)c3ccc(CC(C)C)cc3)cc2)c(O)c1 (stereo not drawn) [5m, N′-(4-(2-(2-(2-Hydroxy-4-methoxybenzylidene)hydrazinyl)-2-oxoethoxy)benzylidene)-2-(4-isobutylphenyl)propanehydrazide] | 142% | 138% | 34.5% | 134% | 128% | 150.5 ± 0.2 µM | 26.2% | 26.1% | 24.2% | 21.9% | 18.6% |
| COc1ccc(C=NNC(=O)COc2ccc(C=NNC(=O)C(C)c3ccc(CC(C)C)cc3)cc2)cc1O (stereo not drawn) [5n, N′-(4-(2-(2-(3-Hydroxy-4-methoxybenzylidene)hydrazinyl)-2-oxoethoxy)benzylidene)-2-(4-isobutylphenyl)propanehydrazide] | 165% | 85.3% | 61.1% | 42.7% | 33.2% | 40.18 ± 0.07 µM | 38.1% | 28% | 24.8% | 16.9% | 12.6% |
| CC(C)Cc1ccc(C(C)C(=O)NN=Cc2ccc(OCC(=O)NN=Cc3ccc(Br)cc3F)cc2)cc1 (stereo not drawn) [5j, N′-(4-(2-(2-(4-Bromo-2-fluorobenzylidene)hydrazinyl)-2-oxoethoxy)benzylidene)-2-(4-isobutylphenyl)propanehydrazide] | 187% | 128% | 94.2% | 93.1% | 78.6% | 43.71 ± 0.07 µM | 44.5% | 40.1% | 38.4% | 36.8% | 26.3% |
| CC(C)Cc1ccc(C(C)C(=O)NN=Cc2ccc(OCC(=O)NN=Cc3ccc(Cl)cc3Cl)cc2)cc1 (stereo not drawn) [5h, N′-(4-(2-(2-(2,4-Dichlorobenzylidene)hydrazinyl)-2-oxoethoxy)benzylidene)-2-(4-isobutylphenyl)propanehydrazide] | 50.2% | 50.1% | 48.8% | 46% | 43.6% | 120.1 ± 0.13 µM | 84.1% | 79.5% | 69.1% | 68.3% | 67.1% |
| CC(C)Cc1ccc(C(C)C(=O)NN=Cc2ccc(OCC(=O)NN=Cc3cccc4ccccc34)cc2)cc1 (stereo not drawn) [5t, 2-(4-Isobutylphenyl)-N′-(4-(2-(2-(naphthalen-1-ylmethylene)hydrazinyl)-2-oxoethoxy)benzylidene)propanehydrazide] | 179% | 169% | 155% | 146% | 140% | 86.74 ± 0.26 µM | 68.7% | 58.9% | 51% | 47.3% | 43% |
